Measured values reported in ChEMBL document CHEMBL5370536, “Design, synthesis, and biological activity of dual monoamine oxidase A and heat shock protein 90 inhibitors, N-Methylpropargylamine-conjugated 4-isopropylresorcinol for glioblastoma” (Eur J Med Chem, 2023).
The source made the active and inactive calls. The calls are words filed in the database; no cut-off is given here.

Assays:
GL26 [1] = test: Downregulation of HER2 expression in mouse GL26 cells incubated for 24 hrs by Western blot analysis; assay type: functional, cell-based; conditions: dose 0.1-3 µM
GL26 [2] = test: Downregulation of Akt phosphorylation expression at Ser 473 residues in mouse GL26 cells incubated for 24 hrs by Western blot analysis; assay type: functional, cell-based; conditions: dose 0.1-3 µM
U-251 [3] = test: Downregulation of Akt phosphorylation expression at Ser 473 residues in human Temozolomide-resistant U-251 cells incubated for 24 hrs by Western blot analysis; assay type: functional, cell-based; conditions: dose 0.1-3 µM
[4] = molecular target: T1, Amine oxidase [flavin-containing] A (Mus musculus, UniProt Q64133); test: Inhibition of MAO A in mouse GL26 cells preincubated for 20 mins followed by 14C-labeled 5-hydroxytryptamine addition and measured after 20 mins by scintillation counter analysis; assay type: cell-based
T1 sequence (Q64133 whole entry): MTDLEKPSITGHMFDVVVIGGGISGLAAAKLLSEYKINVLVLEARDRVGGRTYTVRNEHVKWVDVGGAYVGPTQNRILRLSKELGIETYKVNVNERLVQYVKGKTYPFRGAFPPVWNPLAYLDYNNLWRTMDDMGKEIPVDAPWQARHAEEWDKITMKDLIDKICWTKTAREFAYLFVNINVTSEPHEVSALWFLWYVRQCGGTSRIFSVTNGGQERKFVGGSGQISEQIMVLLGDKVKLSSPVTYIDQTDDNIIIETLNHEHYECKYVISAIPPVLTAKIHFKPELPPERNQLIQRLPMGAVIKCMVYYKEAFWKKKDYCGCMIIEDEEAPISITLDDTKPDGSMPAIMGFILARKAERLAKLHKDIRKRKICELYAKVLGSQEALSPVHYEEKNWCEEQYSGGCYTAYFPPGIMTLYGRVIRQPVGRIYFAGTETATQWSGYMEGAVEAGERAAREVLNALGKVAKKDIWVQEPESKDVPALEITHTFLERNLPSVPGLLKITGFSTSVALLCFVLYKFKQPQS

U-251 [5] = test: Downregulation of HER2 expression in human Temozolomide-resistant U-251 cells incubated for 24 hrs by Western blot analysis; assay type: functional, cell-based; conditions: dose 0.1-3 µM
U-251 [6] = test: Antiproliferative activity against human Temozolomide-resistant U-251 cells assessed as inhibition of cell growth measured after 48 hrs by MTT assay; assay type: functional, cell-based; conditions: U-251, 48 h
Summary of the method: (§1)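 Cells plated at 5×10³ per well 24 h before compound and grown in DMEM with 10% FBS at 37°C, 5% CO₂. After 48 h exposure, the medium was replaced with 0.5 mg/mL MTT for 3 h. Formazan was dissolved in DMSO and read at 570 nm.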

HCT-116 [7] = test: Growth inhibition of human HCT-116 cells incubated for 48 hrs by SRB assay; assay type: functional
Summary of the method: (§2)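 NCI-60 panel screen: cells seeded at 5000 to 40000 per well according to doubling time, 24 h before drug addition at various concentrations. A time-zero plate was TCA-fixed at drug addition. After 48 h drug exposure, growth was read by sulforhodamine B staining. Percent growth = [(Ti − Tz)/(C − Tz)] × 100, and GI50 is the concentration at which this equals 50.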

[8] = Antiproliferative activity against human patient-derived P3 cell assessed as inhibition of cell growth measured after 72 hrs by CCK8 method; assay type: functional, cell-based
Summary of the method: (§3)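 Cell lines from ATCC or from patient surgical specimens (P1S, P3, P3R), kept in DMEM with 10% FBS and 1% penicillin/streptomycin at 37°C, 5% CO₂. P3R medium also held 50 μM TMZ. Cells were seeded at 2×10³/well 24 h before compound, then exposed 72 h.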

[9] = Antiproliferative activity against human patient-derived, TMZ-resistant and concurrent chemo-radiotherapy (CCRT)-resistant P1S cell assessed as inhibition of cell growth measured after 72 hrs by CCK8 method; assay type: functional, cell-based; summary of the method: as §3
U-87 MG = test: Antiproliferative activity against human U-87 MG cells assessed as inhibition of cell growth measured after 72 hrs by CCK8 method; assay type: functional, cell-based, U-87MG ATCC; summary of the method: as §3
[10] = Antiproliferative activity against human U373 MG cells assessed as inhibition of cell growth measured after 72 hrs by CCK8 method; assay type: functional, cell-based, U-373MG ATCC; summary of the method: as §3
[11] = Antitumor activity against mouse GL26 cells xenografted in C57BL/6J mouse model assessed as tumor growth inhibition at 25 mg/kg, ip administered daily for 3 days followed by every 3 days for 14 days by caliper method relative to control; assay type: functional; conditions: GL26, 336 h, time 14 day, read-out: TGI
Summary of the method: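 Male C57BL/6J mice aged 8-9 weeks received 2 × 10⁵ GL26 cells subcutaneously in the lower back. From day 9 after implantation, once tumours were palpable, 25 mg/kg was given i.p. daily for 3 days and then every 3 days over 14 days. Caliper volume was length × width² ÷ 2. TGI% was taken relative to the mean tumour size of the vehicle group.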

GL26 [12] = test: Upregulation of HSP70 expression in mouse GL26 cells incubated for 24 hrs by Western blot analysis; assay type: functional, cell-based; conditions: dose 0.1-3 µM
HCT-116 [13] = test: Downregulation of PD-L1 expression in human HCT-116 cells; assay type: functional, cell-based
Summary of the method: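 HCT116 cells at 3 × 10⁵ per well were treated at various concentrations with or without 20 ng/mL IFN-γ for 48 h. Cells were stained with mouse anti-PD-L1 for 1 h in PBS/0.05% BSA, then FITC goat anti-mouse for 1 h. Surface FITC mean fluorescence intensity was measured by flow cytometry.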

U-251 [14] = test: Upregulation of HSP70 expression in human Temozolomide-resistant U-251 cells incubated for 24 hrs by Western blot analysis; assay type: functional, cell-based; conditions: dose 0.1-3 µM
NCI-H460 = test: Growth inhibition of human NCI-H460 cells incubated for 48 hrs by SRB assay; assay type: functional; summary of the method: as §2
SF-295 = test: Growth inhibition of human SF-295 cells incubated for 48 hrs by SRB assay; assay type: functional; summary of the method: as §2
U-251 [15] = test: Growth inhibition of human U-251 cells incubated for 48 hrs by SRB assay; assay type: functional; summary of the method: as §2
A549 = test: Growth inhibition of human A549 cells incubated for 48 hrs by SRB assay; assay type: functional; summary of the method: as §2
LN-229 = test: Antiproliferative activity against human LN-229 cells assessed as inhibition of cell growth measured after 72 hrs by CCK8 method; assay type: functional, cell-based; conditions: LN-229, 72 h; summary of the method: as §3
SNB-19 = test: Growth inhibition of human SNB-19 cells incubated for 48 hrs by SRB assay; assay type: functional; summary of the method: as §2
[16] = Antiproliferative activity against mouse GL26 cells assessed as inhibition of cell growth measured after 48 hrs by MTT assay; assay type: functional, cell-based; conditions: GL26, 48 h; summary of the method: as §1
[17] = molecular target: Heat shock protein HSP 90-alpha (Homo sapiens, UniProt P07900); test: Inhibition of human recombinant HSP90alpha preincubated for 30 mins followed by FITC-GM addition and mesured after 3 hrs by fluorescence polarization assay
A 172 = test: Antiproliferative activity against human A-172 cells assessed as inhibition of cell growth measured after 72 hrs by CCK8 method; assay type: functional, cell-based; conditions: A 172, 72 h; summary of the method: as §3
RPMI-8226 = test: Growth inhibition of human RPMI-8226 cells incubated for 48 hrs by SRB assay; assay type: functional; summary of the method: as §2
SF-268 = test: Growth inhibition of human SF-268 cells incubated for 48 hrs by SRB assay; assay type: functional; summary of the method: as §2
SNB-75 = test: Growth inhibition of human SNB-75 cells incubated for 48 hrs by SRB assay; assay type: functional; summary of the method: as §2
NCI-H522 = test: Growth inhibition of human NCI-H522 cells incubated for 48 hrs by SRB assay; assay type: functional; summary of the method: as §2
GL26 [18] = test: Downregulation of IFN-gamma induced PD-L1 expression in mouse GL26 cells incubated for 24 hrs by flow cytometry analysis; assay type: functional, cell-based
Summary of the method: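 GL26 cells at 3.6 × 10⁵ per well were treated at various concentrations with or without 10 ng/mL IFN-γ for 24 h. Cells were stained with goat anti-PD-L1 for 1 h in PBS/0.05% BSA, then FITC donkey anti-goat for 1 h, and read by flow cytometry. MFI was normalised to the secondary-antibody-only isotype control and expressed as an MFI ratio.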

SW-620 = test: Growth inhibition of human SW-620 cells incubated for 48 hrs by SRB assay; assay type: functional; summary of the method: as §2
K562 = test: Growth inhibition of human K562 cells incubated for 48 hrs by SRB assay; assay type: functional; summary of the method: as §2
SF-539 = test: Growth inhibition of human SF-539 cells incubated for 48 hrs by SRB assay; assay type: functional; summary of the method: as §2
T98G = test: Antiproliferative activity against human T98G cells assessed as inhibition of cell growth measured after 72 hrs by CCK8 method; assay type: functional, cell-based; summary of the method: as §3
[19] = Antiproliferative activity against human patient-derived TMZ-resistant GBM cells with MGMT negative P3R cell assessed as inhibition of cell growth measured after 72 hrs by CCK8 method; assay type: functional, cell-based; summary of the method: as §3

Question: What does the source list for `CC(C)c1cc(-c2n[nH]c(=O)n2-c2ccc3c(ccn3C)c2)c(O)cc1O` [GANETESPIB]?
Answer: Activity (GL26 [1]): Dose-Dependent Effect; Activity (GL26 [2]): Dose-Dependent Effect; Activity (U-251 [3]): Dose-Dependent Effect; IC50 [4]: > 10000 nM; Activity (U-251 [5]): Dose-Dependent Effect; IC50 (U-251 [6]): > 10000 nM

Question: Which IC50 [4] does the source give for `C#CCN(C)CCCOc1cc(N(CCC)C(=O)c2cc(C(C)C)c(O)cc2O)ccc1Cl` here?
Answer: Its IC50 is 860 nM.

Question: With `C#CCN(C)CCCOc1cc(N(CC)C(=O)c2cc(C(C)C)c(O)cc2O)ccc1Cl` as the molecule, how does the IC50 [4] read?
Answer: The IC50 was greater than 10000 nM.

Question: For `C#CCN(C)CCCOc1cccc(N(CCC)C(=O)c2cc(C(C)C)c(O)cc2O)c1Cl`, which IC50 [4] is on record?
Answer: The IC50 was 880 nM.

Question: Which IC50 [4] does the source give for `C#CCN(C)CCCOc1cccc(N(CC)C(=O)c2cc(C(C)C)c(O)cc2O)c1Cl` here?
Answer: The IC50 was 2270 nM.

Question: Which results are given for `C#CCN(C)CCCOc1ccc(N(CC)C(=O)c2cc(C(C)C)c(O)cc2O)cc1Cl`?
Answer: GI50 (HCT-116 [7]): 80 nM; IC50 [8]: 2930 nM; IC50 [9]: 680 nM; IC50 (U-87 MG): 360 nM; IC50 [10]: 890 nM; inhibition in vivo at 25 mg/kg [11]: 59.8%; Activity (GL26 [12]): Dose-Dependent Effect; Activity (HCT-116 [13]): Active; Activity (U-251 [14]): Dose-Dependent Effect; Activity (GL26 [1]): Dose-Dependent Effect; GI50 (NCI-H460): 50 nM; GI50 (SF-295): 320 nM; Activity (GL26 [2]): Dose-Dependent Effect; GI50 (U-251 [15]): 370 nM; Activity (U-251 [3]): Dose-Dependent Effect; GI50 (A549): 140 nM; IC50 (LN-229): 310 nM; GI50 (SNB-19): 440 nM; IC50 [16]: 490 nM; IC50 [17]: 16 nM; IC50 (A 172): 890 nM; GI50 (RPMI-8226): 330 nM; GI50 (SF-268): 1430 nM; IC50 [4]: 4580 nM; Activity (U-251 [5]): Dose-Dependent Effect; GI50 (SNB-75): 860 nM; GI50 (NCI-H522): 70 nM; Activity (GL26 [18]): Dose-Dependent Effect; GI50 (SW-620): 240 nM; GI50 (K562): 70 nM; GI50 (SF-539): 310 nM; IC50 (U-251 [6]): 260 nM; IC50 (T98G): 460 nM; IC50 [19]: 1450 nM

Question: With `C#CCN(C)CCCOc1cccc(N(C)C(=O)c2cc(C(C)C)c(O)cc2O)c1Cl` as the molecule, how does the IC50 [4] read?
Answer: The IC50 was greater than 10000 nM.
